One data set relates to hepatic DNL. The settings on record: subjects with type 2 diabetes mellitus and hypertriglyceridemia; cited from earlier work.
For data set [1] the following is noted: single doses between 30 and 1,000 mg; healthy adults; cited from earlier work.
Data set [2] can be described thus: Plasma pharmacokinetics after a single oral dose. The note with it: human. In kind it is in vivo. The essentials:
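Single oral capsule dose with 240 mL water in fasted men during fructose feeding, n = 10/group. Plasma was sampled predose and hourly through 10 h. Levels were measured by validated HPLC-MS/MS, with a lower limit of quantitation of 0.5 ng/mL. Noncompartmental parameters were calculated from actual sample times.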

Data set [3] can be described thus: Serum lipids, leptin, adiponectin, glucose and blood ketones. It counts as in vivo, human. The settings on record: single dose of 20, 50, or 200 mg. The essentials:
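Blood was drawn at protocol-specified times during the fasted, fructose-fed crossover periods. Serum lipids and blood ketones (ketometer) were measured by a clinical laboratory. Leptin and adiponectin were measured by solid-phase ELISA.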

Data set [4] is described as follows: Hepatic extraction in preclinical studies. In kind it is in vivo. The settings on record: cynomolgus monkeys, unpublished data.
A short description of data set [5]: Safety: treatment-emergent adverse events after a single oral dose. It counts as in vivo, human. The gist of the method: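 TEAEs were any events after study medication and were coded to MedDRA v18.0. Events were attributed to the period's treatment, and events between acetate infusion and first dosing were counted separately. Monitoring included physical exams, vital signs (hours 0, 5.5, 10.5), clinical laboratory tests (day −1 and hour 10) and screening ECG.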

Data set [6] relates to hepatic de novo lipogenesis (DNL). In words: Fructose-stimulated fractional hepatic DNL. It counts as in vivo, human. The note with it: for Inhibition of fasting-adjusted fractional DNL AUEC relative to placebo: 10-hour period; for Inhibition of fasting-adjusted fractional DNL AUEC relative to placebo / Mean reduction of fasting-adjusted DNL at 10 hours postdose relative to placebo: mean ± SEM. The gist of the method:
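Overweight/obese men (18–50 y, BMI 25–32 kg/m²), 10/dose, placebo crossover, ≥5-day washout, fasted from hour −12. IV [1-13C]acetate (10 g in 1,000 mL 0.45% saline, 50 mL/hour, 19 h) from hour −9; capsule at hour 0; fructose 250 mg/kg every 30 min to hour +9.5. VLDL-TG palmitate by GC-MS/MIDA, hours −1 to +10; fasting-baseline-subtracted, AUEC, expressed relative to placebo.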

For data set [7] the test system is unchanged. The data set can be described thus: PK-PD analysis of plasma exposure versus fractional DNL. It counts as in vivo, human. The note with it: all dose groups. The gist of the method: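 Each subject's time-matched plasma levels (sampled predose and hourly to 10 h, HPLC-MS/MS) were paired with fasting-adjusted fractional DNL at every sampling point for every dose group. The plasma levels at which 70% and 90% inhibition of maximal DNL occurred were read from these paired data.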

Take `CCc1ccc(CCOc2ccc(CC3SC(=O)NC3=O)cc2)nc1` (stereo not shown) [pioglitazone]: in the data set on hepatic DNL, the “Reduction of hepatic DNL” value is 40%.
By Tmax is commonly meant the time at which the peak concentration occurs. What is called Cmax is the peak of the concentration-time curve. For the compound `COc1ccccc1[C@H](Cn1c(=O)n(C(C)(C)C(=O)O)c(=O)c2c(C)c(-c3ncco3)sc21)OC1CCOCC1` [NDI‐010976], the Tolerability result in data set [1] was “well tolerated”. Moreover, the Tmax in data set [2] was in the range of 1 to 2 h. In data set [2] (20 mg), this compound had a Cmax of 43.4 ng/mL. This compound registered a concentration at 2 h in data set [2] (20 mg) of 5.7 to 23.5 ng/mL. Moreover, the “Effects on serum glucose, lipids, leptin, adiponectin, blood ketones” value in data set [3] was “no significant NDI‐010976 effects”. For the same compound, in data set [4], the Hepatic extraction result is recorded as “approximately 94%”. Moreover, the “Number of subjects with TEAEs (% of subjects dosed)” value in data set [5] (20 mg) is 3 (33%) subjects (%); in data set [5] (50 mg), 7 (70%) subjects (%); in data set [5] (200 mg) it was 5 (50%) subjects (%); in data set [5] (Total, all doses) it was 15 (52%) subjects (%). Further, the “Number of subjects without TEAEs (% of subjects dosed)” value is 6 (67%) subjects (%) in data set [5] (20 mg); 3 (30%) subjects (%) in data set [5] (50 mg); 5 (50%) subjects (%) in data set [5] (200 mg); 14 (48%) subjects (%) in data set [5] (Total, all doses). Further, in data set [5] (single oral doses 20 to 200 mg), the “Deaths, serious AEs, Grade 3 or higher TEAEs” value is on record as “no deaths, serious AEs, or Grade 3 or higher TEAEs”. Moreover, the Safety and tolerability entry in data set [5] (single oral doses 20 to 200 mg) was “safe and well tolerated”. Further, the entries for the “Inhibition of fasting-adjusted fractional DNL AUEC relative to placebo” value in data set [6] (20 mg single oral dose), in data set [6] (50 mg single oral dose) and in data set [6] (200 mg single oral dose) were “approximately 70 ± 6%”, around 85 ± 3% and around 104 ± 2%, respectively. In addition, the “Mean reduction of fasting-adjusted DNL at 10 hours postdose relative to placebo” value in data set [6] (20 mg single oral dose) is recorded as “approximately 41 ± 9%”; in data set [6] (50 mg single oral dose) it was around 53 ± 9%; in data set [6] (200 mg single oral dose), around 94 ± 4%. Also, the “Inhibition of fractional DNL at 2 hours postdose” value in data set [6] (20 mg, mean ± standard deviation) is 60 ± 26%. Besides, the “Inhibition of DNL by fasting-adjusted DNL AUEC, all subjects” value in data set [6] (50 mg single dose, 10-hour period vs matched placebo period) was above 70%. The “Inhibition of DNL, all subjects” value in data set [6] (200 mg single dose) is “complete or near complete inhibition of DNL”. Moreover, the “Plasma concentration associated with at least 70% inhibition of fractional DNL” value in data set [7] (one data point outlier) is above 2.2 ng/mL. The “Plasma concentration yielding >90% inhibition of fractional DNL” value in data set [7] (two data point outliers) was above 4.0 ng/mL.

The values are drawn from paper PMC5599970 (Hepatology (Baltimore, Md.), 2017).
